Legend:
[1] = molecular target: Mu-type opioid receptor (Mus musculus, UniProt P42866); experiment: Binding affinity against opioid receptor
[2] = Plasma half life in rat; format: ADME, organism-based
[3] = molecular target: Adrenergic receptor alpha-1 (Homo sapiens) (UniProt P35348+P25100+P35368); experiment: Selectivity ratio( alpha-1b,1d/alpha1a); format: protein assay
[4] = organism: Canis familiaris; experiment: Potency to inhibit phenylephrine induced intraurethral pressure in dog.; format: functional, Canis lupus familiaris, Urethra
How it was run: (§1)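 In dogs, diastolic blood pressure and intraurethral pressure were stimulated with phenylephrine. Antagonist potency was expressed as Kb in µg/kg.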

[5] = Bioavailability in rat; format: ADME, organism-based; settings: in vivo
[6] = organism: Rattus norvegicus; experiment: Duration of action in rat; format: ADME, organism-based; settings: in vivo
[7] = Bioavailability in dog; format: ADME, organism-based, Canis lupus familiaris; settings: in vivo
[8] = organism: Rattus norvegicus; experiment: Dose required to inhibit 50% of contractile responses induced by phenylephrine in rat prostate.; format: functional, Prostate gland
[9] = organism: Rattus norvegicus; experiment: Antagonism against phenylephrine induced contractions in rat prostate.; format: functional, Prostate gland
[10] = molecular target: T1, Alpha-1A adrenergic receptor (Homo sapiens, UniProt P35348); experiment: In vitro binding affinity against alpha-1A adrenergic receptor of human clones
T1 sequence (P35348 whole entry): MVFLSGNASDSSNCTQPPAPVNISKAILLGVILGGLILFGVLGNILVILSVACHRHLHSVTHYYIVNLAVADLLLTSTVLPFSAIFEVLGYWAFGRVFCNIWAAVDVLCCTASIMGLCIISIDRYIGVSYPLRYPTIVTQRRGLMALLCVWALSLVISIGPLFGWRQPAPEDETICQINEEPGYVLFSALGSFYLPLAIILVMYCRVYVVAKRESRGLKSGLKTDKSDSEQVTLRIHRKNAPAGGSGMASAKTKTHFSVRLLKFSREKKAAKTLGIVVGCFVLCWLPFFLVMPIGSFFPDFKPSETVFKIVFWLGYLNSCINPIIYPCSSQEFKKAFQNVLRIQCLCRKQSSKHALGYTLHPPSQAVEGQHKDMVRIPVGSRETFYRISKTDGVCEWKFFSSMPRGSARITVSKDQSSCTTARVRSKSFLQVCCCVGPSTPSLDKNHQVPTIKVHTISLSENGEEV

[11] = organism: Rattus norvegicus; experiment: Antagonism against norepinephrine induced contractions in rat aorta.; format: functional
[12] = molecular target: T2, Alpha-1B adrenergic receptor (Homo sapiens, UniProt P35368); experiment: In vitro binding affinity against Alpha-1B adrenergic receptor cloned from human.
T2 sequence (P35368 whole entry): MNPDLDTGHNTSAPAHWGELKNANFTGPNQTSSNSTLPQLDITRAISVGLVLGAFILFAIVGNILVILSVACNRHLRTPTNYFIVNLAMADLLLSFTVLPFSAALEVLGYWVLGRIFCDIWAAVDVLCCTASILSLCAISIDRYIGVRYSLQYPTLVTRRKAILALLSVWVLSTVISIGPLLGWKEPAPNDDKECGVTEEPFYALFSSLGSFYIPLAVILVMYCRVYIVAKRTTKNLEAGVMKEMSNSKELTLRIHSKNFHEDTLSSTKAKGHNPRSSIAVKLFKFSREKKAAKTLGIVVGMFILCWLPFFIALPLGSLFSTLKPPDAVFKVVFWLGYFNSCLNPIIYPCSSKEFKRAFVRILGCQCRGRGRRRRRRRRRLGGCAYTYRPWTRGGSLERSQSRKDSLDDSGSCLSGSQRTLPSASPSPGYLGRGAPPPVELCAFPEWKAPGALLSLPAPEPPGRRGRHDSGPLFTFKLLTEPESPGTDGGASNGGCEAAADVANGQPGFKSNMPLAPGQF

[13] = organism: Canis familiaris; experiment: Potency to inhibit phenylephrine induced diastolic blood pressure in dog.; format: functional, Canis lupus familiaris, Artery; how it was run: as §1
[14] = molecular target: T3, Alpha-1D adrenergic receptor (Homo sapiens, UniProt P25100); experiment: In vitro binding affinity against alpha-1D adrenergic receptor (cloned human).
T3 sequence (P25100 whole entry): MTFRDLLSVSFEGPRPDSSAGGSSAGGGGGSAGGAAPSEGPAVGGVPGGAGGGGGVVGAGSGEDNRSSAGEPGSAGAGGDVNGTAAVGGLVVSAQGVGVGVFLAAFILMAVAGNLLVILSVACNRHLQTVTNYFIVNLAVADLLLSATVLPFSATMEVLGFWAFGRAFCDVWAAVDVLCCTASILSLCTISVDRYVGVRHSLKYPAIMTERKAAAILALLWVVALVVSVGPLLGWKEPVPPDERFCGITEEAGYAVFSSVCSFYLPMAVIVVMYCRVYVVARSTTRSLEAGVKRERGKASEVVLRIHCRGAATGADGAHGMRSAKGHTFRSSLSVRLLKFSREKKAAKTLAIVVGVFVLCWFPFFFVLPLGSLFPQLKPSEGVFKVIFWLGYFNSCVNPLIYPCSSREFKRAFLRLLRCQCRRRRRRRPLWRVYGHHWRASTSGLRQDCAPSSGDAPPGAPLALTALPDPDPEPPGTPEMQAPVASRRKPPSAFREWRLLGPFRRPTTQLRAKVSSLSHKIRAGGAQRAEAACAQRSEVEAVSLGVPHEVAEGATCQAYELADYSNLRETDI

[15] = Plasma half life in dog; format: ADME, organism-based, Canis lupus familiaris

Sequence of Mu-type opioid receptor (P42866 whole entry): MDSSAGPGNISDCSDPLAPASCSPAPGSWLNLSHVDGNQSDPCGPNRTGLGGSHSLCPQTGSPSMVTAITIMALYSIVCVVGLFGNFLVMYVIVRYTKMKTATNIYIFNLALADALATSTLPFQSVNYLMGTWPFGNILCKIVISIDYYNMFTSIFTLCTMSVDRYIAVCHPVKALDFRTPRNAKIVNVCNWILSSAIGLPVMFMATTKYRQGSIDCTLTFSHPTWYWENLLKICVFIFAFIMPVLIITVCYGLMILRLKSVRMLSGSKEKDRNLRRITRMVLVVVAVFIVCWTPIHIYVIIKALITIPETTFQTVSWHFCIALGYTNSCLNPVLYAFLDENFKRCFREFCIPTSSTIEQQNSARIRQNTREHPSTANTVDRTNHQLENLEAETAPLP

With `CCC1=C(C(N)=O)C(c2ccc(F)cc2F)N(C(=O)NCCCN2CCC(C#N)(c3ccccc3)CC2)C(=O)N1` (stereo not given) the Ki [1] was 51000 nM, the half-life [2] was 0.4 h and the Ratio [3] was greater than 900. The Kb [4] was 14.2 µg/kg, the bioavailability [5] was 8% and the Time [6] was 1.5 h. The bioavailability [7] was 32%, the AD50 [8] was 0.018 mg/kg and the Kb [9] was 2.2 nM. The Ki [10] was 0.7 nM, the Kb [11] was greater than 1000 nM and the Ki [12] was 610 nM. It also gave a Kb [13] greater than 300 µg/kg, a Ki [14] of 1280 nM and a half-life [15] of 2.3 h.

— ChEMBL document CHEMBL1132477, “Design and synthesis of novel alpha(1)(a) adrenoceptor-selective antagonists. 2. Approaches to eliminate opioid agonist metabolites via modification of linker and 4-methoxycarbonyl-4-phenylpiperidine moiety” (J Med Chem, 1999)
